According to ChEMBL document CHEMBL3400034, “Design, synthesis and biological evaluation of di-substituted noscapine analogs as potent and microtubule-targeted anticancer agents” (Bioorg Med Chem Lett, 2015):
Calls of active or inactive are those of the source. The rule behind the calls is not given here.

How the values were obtained:
MDA-MB-231 [1] = assay: Induction of apoptosis in human MDA-MB-231 cells assessed as reduction in survivin protein expression at 25 uM after 24 hrs by immunoblot method; type: functional, cell-based
Procedure, shortened: (§1)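 Lysates from treated and control cells run on immunoblots. Probed for survivin and cleaved PARP, with β-actin as loading control.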

MDA-MB-231 [2] = assay: Induction of apoptosis in human MDA-MB-231 cells assessed as increase in cleaved PARP protein level at 25 uM after 24 hrs by immunoblot method; type: functional, cell-based; procedure, shortened: as §1
MDA-MB-231 [3] = assay: Induction of apoptosis in human MDA-MB-231 cells assessed as increase in caspase-3/7 activity by measuring Z-DEVD-aminoluciferin cleavage at 25 uM after 24 hrs by luminescence plate reader based method; type: functional, cell-based
Procedure, shortened: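 Lysates from treated and control cells assayed for caspase-3/7 activity. Read-out was luminescence from cleavage of Z-DEVD-aminoluciferin, expressed relative to control.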

MDA-MB-231 [4] = assay: Cytotoxicity activity against human MDA-MB-231 cells after 48 hrs by MTT assay; type: functional, cell-based; conditions: MDA-MB-231, 48 h
Procedure, shortened: (§2)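 Cells exposed for 48 h to increasing gradient concentrations. Proliferation read by MTT assay as percentage cell survival. IC50 is the drug concentration giving 50% inhibition of proliferation.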

MDA-MB-231 [5] = assay: Induction of cell death in human MDA-MB-231 cells at 25 uM after 48 hrs by propidium iodide staining based FACS method; type: functional
Procedure, shortened: (§3)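 MDA-MB-231 cells treated for 0–48 h, with samples at several time points. Concentration was 10 µM for some analogs and 25 µM for others. DNA stained with propidium iodide and analysed by flow cytometry. 2N DNA scored as G1, 4N as G2/M, below 2N as sub-G1 (apoptotic index).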

[6] = Cytotoxicity activity against human PC3 cells after 48 hrs by MTT assay; type: functional, cell-based; conditions: PC-3, 48 h; procedure, shortened: as §2
Tubulin (Bos taurus) [7] = target: T1, Tubulin (Bos taurus) (UniProt Q6B856+Q862L2+Q862F3); assay: Inhibition of bovine brain tubulin polymerization incubated for 10 to 30 mins by spectrophotometry based light scattering assay
Procedure, shortened: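 Polymerisation of 12 µM tubulin followed by turbidity (light scattering) at 350 nm. Compound range 0–25 µM, over 30 min. Reported as relative absorbance.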

MDA-MB-231 [8] = assay: Induction of apoptosis in human MDA-MB-231 cells assessed as accumulation at subG1 phase at 25 uM after 12 to 48 hrs by propidium iodide staining based FACS method; type: functional, cell-based; procedure, shortened: as §3
Tubulin = Tubulin (Bos taurus, UniProt Q6B856+Q862L2+Q862F3); assay: (§4) Binding affinity to bovine brain tubulin assessed as reduction in tubulin intrinsic tryptophan fluorescence intensity incubated for 45 mins by spectrophotometry based fluorescence titration assay
Procedure, shortened: (§5)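 Tubulin binding measured as quenching of intrinsic tryptophan fluorescence across increasing compound concentrations. KD derived from double reciprocal plots. Mean ± S.D. of three independent experiments, each performed in triplicate.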

Tubulin (Bos taurus) [9] = target: T1, Tubulin (Bos taurus); assay: as §4; procedure, shortened: as §5
MDA-MB-231 [10] = assay: Induction of cell cycle arrest in human MDA-MB-231 cells assessed as accumulation at G2/M phase at 25 uM after 12 to 48 hrs by propidium iodide staining based FACS method; type: functional; procedure, shortened: as §3
MDA-MB-231 [11] = assay: Induction of cell death in human MDA-MB-231 cells at 10 uM after 48 hrs by propidium iodide staining based FACS method; type: functional; procedure, shortened: as §3
MDA-MB-231 [12] = assay: Induction of apoptosis in human MDA-MB-231 cells assessed as increase in cleaved PARP protein level at 10 uM after 24 hrs by immunoblot method; type: functional, cell-based
Procedure, shortened: (§6)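 Protein lysates from treated and control MDA-MB-231 cells analysed by immunoblot, probed for survivin and cleaved PARP, with β-actin as loading control.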

MDA-MB-231 [13] = assay: Induction of apoptosis in human MDA-MB-231 cells assessed as increase in caspase-3/7 activity by measuring Z-DEVD-aminoluciferin cleavage at 10 uM after 24 hrs by luminescence plate reader based method; type: functional, cell-based
Procedure, shortened: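 Lysates from treated and control MDA-MB-231 cells assayed for caspase-3/7 activity by luminescence from cleavage of Z-DEVD-aminoluciferin substrate; activity expressed relative to untreated control.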

MDA-MB-231 [14] = assay: Induction of apoptosis in human MDA-MB-231 cells assessed as reduction in survivin protein expression at 10 uM after 24 hrs by immunoblot method; type: functional, cell-based; procedure, shortened: as §6
MDA-MB-231 [15] = assay: Induction of cell cycle arrest in human MDA-MB-231 cells assessed as accumulation at G2/M phase at 10 uM after 12 to 48 hrs by propidium iodide staining based FACS method; type: functional
Procedure, shortened: (§7)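 MDA-MB-231 cells treated for 0–48 h (compounds at 10 µM or 25 µM depending on analog); DNA stained with propidium iodide and cell cycle profiles read by flow cytometry; G2/M (4N DNA) and sub-G1 (apoptotic index) populations quantified at each time point.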

MDA-MB-231 [16] = assay: Induction of apoptosis in human MDA-MB-231 cells assessed as accumulation at subG1 phase at 10 uM after 12 to 48 hrs by propidium iodide staining based FACS method; type: functional, cell-based; procedure, shortened: as §7
Tubulin (Bos taurus) [17] = target: T1, Tubulin (Bos taurus); assay: Inhibition of bovine brain tubulin polymerization at 25 uM incubated for 10 to 30 mins by spectrophotometry based light scattering assay
Procedure, shortened: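 Assembly of 12 µM tubulin followed by turbidity (light scattering) at 350 nm over 30 min with compound at 0–25 µM; relative absorbance compared with control.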

Row | inhibition (Tubulin (Bos taurus) [17]) | Structure (SMILES) | Activity (MDA-MB-231 [1]) | Activity (MDA-MB-231 [2]) | Activity (MDA-MB-231 [3]) | IC50 (MDA-MB-231 [4]) | Activity (MDA-MB-231 [5]) | IC50 [6] | inhibition (Tubulin (Bos taurus) [7]) | Activity (MDA-MB-231 [8]) | Kd (Tubulin) | Activity (Tubulin (Bos taurus) [9]) | Activity (MDA-MB-231 [10]) | Activity (MDA-MB-231 [11]) | Activity (MDA-MB-231 [12]) | Activity (MDA-MB-231 [13]) | Activity (MDA-MB-231 [14]) | Activity (MDA-MB-231 [15]) | Activity (MDA-MB-231 [16])
1 | – | COc1ccc2c(c1OC(=O)NCc1ccccc1)C(=O)O[C@@H]2[C@H]1c2c(c(Br)c3c(c2OC)OCO3)CCN1C | Active | Active | Active | 20 µM | 80% | 49.4 µM | Dose-dependent effect | Active | 21 µM | Dose-dependent effect | 15% | – | – | – | – | – | –
2 | – | CCNC(=O)Oc1c(OC)ccc2c1C(=O)O[C@@H]2[C@H]1c2c(c(Br)c3c(c2OC)OCO3)CCN1C | Active | Active | Active | 3.9 µM | 80% | 22 µM | Dose-dependent effect | Active | 26 µM | Dose-dependent effect | 15% | – | – | – | – | – | –
3 | – | COc1ccc2c(c1OC(C)=O)C(=O)O[C@@H]2[C@H]1c2c(c(Br)c3c(c2OC)OCO3)CCN1C | – | – | – | 2.5 µM | – | 48.9 µM | Dose-dependent effect | – | 44 µM | Dose-dependent effect | – | 80% | Active | Active | inactive | 15% | Active
4 | Active | COc1ccc2c(c1O)C(=O)O[C@@H]2[C@H]1c2c(c(Br)c3c(c2OC)OCO3)CCN1C | – | – | – | 2.2 µM | – | 5.6 µM | Dose-dependent effect | – | 55 µM | Dose-dependent effect | – | – | Active | Active | inactive | 15% | Active
